In brackets after ≈: the same amount, converted by molar mass.
Tests used:
Escherichia coli [1] = assay: Antibacterial activity against aminoglycosides-resistant Escherichia coli XL1-blue harboring pSF815 expressing AAC(6')-APH(2'') enzyme by double-microdilution method; type: functional
Escherichia coli [2] = assay: Antibacterial activity against Escherichia coli XL1-blue by double-microdilution method; type: functional
Escherichia coli [3] = assay: Antibacterial activity against Escherichia coli BL21 by double-microdilution method; type: functional
Escherichia coli [4] = assay: Antibacterial activity against Escherichia coli R477-100 by double-microdilution method; type: functional
Escherichia coli [5] = assay: Resistance index, MIC for aminoglycosides-resistant Escherichia coli XL1-blue harboring pSF815 expressing AAC(6')-APH(2'') enzyme to MIC for Escherichia coli XL1-blue; type: functional
Summary of the method: (§1)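 Ratio of MIC on the plasmid-bearing resistant strain to MIC on its background strain (pETSACG1 vs BL21; pET9d or pSF815 vs XL1 blue). MICs by NCCLS double microdilution from starting concentrations of 384 and 1.5 µg/mL, in duplicate, two to four experiments.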

Escherichia coli [6] = assay: Resistance index, MIC for aminoglycosides-resistant Escherichia coli XL1-blue harboring pET9d expressing APH(3')-1a enzyme to MIC for Escherichia coli XL1-blue; type: functional; summary of the method: as §1
Escherichia coli [7] = assay: Antibacterial activity against kanamycin-resistant Escherichia coli AG100A expressing aminoglycosides resistant APH(3')-1 enzyme by double-microdilution method; type: functional
Escherichia coli [8] = assay: Antibacterial activity against aminoglycosides-resistant Escherichia coli XL1-blue harboring pET9d expressing APH(3')-1a enzyme by double-microdilution method; type: functional
Escherichia coli [9] = assay: Antibacterial activity against Escherichia coli ATCC 25922 by double-microdilution method; type: functional
Escherichia coli [10] = assay: Resistance index, MIC for aminoglycosides-resistant Escherichia coli BL21 harboring pETSACG1 expressing APH(3')-3a enzyme to MIC for Escherichia coli BL21; type: functional; summary of the method: as §1
Escherichia coli [11] = assay: Antibacterial activity against kanamycin-resistant Escherichia coli AG100B expressing aminoglycosides resistant APH(3')-1 enzyme by double-microdilution method; type: functional
Staphylococcus aureus = assay: Antibacterial activity against methicillin-resistant Staphylococcus aureus ATCC 43300 by double-microdilution method; type: functional
Escherichia coli [12] = assay: Antibacterial activity against aminoglycosides-resistant Escherichia coli BL21 harboring pETSACG1 expressing APH(3')-3a enzyme by double-microdilution method; type: functional
Bacillus subtilis = assay: Antibacterial activity against aminoglycosides-susceptible Bacillus subtilis ATCC 6633 by double-microdilution method; type: functional
[13] = Inhibition of Escherichia coli topoisomerase 4 assessed as reduction in supercoiled pBR322 DNA relaxation activity after 30 mins by electrophoresis; settings: read-out: IC50
Summary of the method: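 E. coli TopoIV relaxation of supercoiled pBR322 in 40 mM HEPES-KOH pH 7.6 with 100 mM potassium glutamate, 10 mM Mg(OAc)₂, 10 mM DTT, 1 mM ATP and 50 µg/mL albumin. Incubated 37 °C for 30 min, stopped with EDTA, loading dye and chloroform/isoamyl alcohol, then run on 1% agarose. Supercoiled DNA percentage was quantified from gel images. IC50 is the 50% reduction versus drug-free control.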

[14] = Inhibition of Escherichia coli DNA gyrase assessed as reduction in relaxed pBR322 DNA supercoiling activity after 1 hr by electrophoresis; settings: read-out: IC50
Summary of the method: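 Supercoiling of relaxed pBR322 (12.5 ng/µL) by E. coli DNA gyrase in 35 mM Tris-Cl pH 7.5 with 24 mM KCl, 4 mM MgCl₂, 2 mM DTT, 1.8 mM spermidine, 1 mM ATP, 6.5% glycerol and 0.1 mg/mL BSA. Incubated 37 °C for 1 h, stopped with loading dye plus chloroform/isoamyl alcohol, and resolved on 1% agarose. IC50 is the concentration halving activity versus drug-free control.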

Escherichia coli [15] = assay: Inhibition of protein synthesis in Escherichia coli S30 extracts assessed as luciferase activity after 1 hr by coupled transcription/translation assay; type: functional; settings: Escherichia coli, 1 h; read-out: IC50
Summary of the method: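 Coupled transcription/translation of the pBESTluc plasmid in E. coli S30 extract with varying compound concentrations, 37 °C for 60 min. Reactions were cooled on ice, diluted in Tris-phosphate pH 7.8 reagent, and luciferase luminescence was read immediately after substrate addition. IC50 came from concentration-response curves fitted to at least two independent experiments.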

SMILES	MIC (Escherichia coli [1])	MIC (Escherichia coli [2])	MIC (Escherichia coli [3])	MIC (Escherichia coli [4])	Ratio (Escherichia coli [5])	Ratio (Escherichia coli [6])	MIC (Escherichia coli [7])	MIC (Escherichia coli [8])	MIC (Escherichia coli [9])	Ratio (Escherichia coli [10])	MIC (Escherichia coli [11])	MIC (Staphylococcus aureus)	MIC (Escherichia coli [12])	MIC (Bacillus subtilis)	IC50 [13]	IC50 [14]	IC50 (Escherichia coli [15])
NC[C@@H]1O[C@H](O[C@H]2[C@@H](O)[C@H](O[C@@H]3[C@@H](O)[C@H](N)C[C@H](N)[C@H]3O[C@H]3O[C@H](CN)[C@@H](O)[C@H](O)[C@H]3N)O[C@@H]2C(=O)NCc2cn(Cc3ccc(CN4CCN(c5cc6c(cc5F)c(=O)c(C(=O)O)cn6C5CC5)CC4)cc3)nn2)[C@H](N)[C@@H](O)[C@@H]1O	6 µg/mL (≈ 5.25 µM)	6 µg/mL (≈ 5.25 µM)	0.4 µg/mL (≈ 0.35 µM)	6 µg/mL (≈ 5.25 µM)	1	1	1.5 µg/mL (≈ 1.31 µM)	6 µg/mL (≈ 5.25 µM)	6 µg/mL (≈ 5.25 µM)	1	12 µg/mL (≈ 10.5 µM)	3 µg/mL (≈ 2.63 µM)	0.4 µg/mL (≈ 0.35 µM)	3 µg/mL (≈ 2.63 µM)			
NC[C@@H]1O[C@H](O[C@H]2[C@@H](O)[C@H](O[C@@H]3[C@@H](O)[C@H](N)C[C@H](N)[C@H]3O[C@H]3O[C@H](CN)[C@@H](O)[C@H](O)[C@H]3N)O[C@@H]2C(=O)Nc2ccc(-c3cn(CCOCCN4CCN(c5cc6c(cc5F)c(=O)c(C(=O)O)cn6C5CC5)CC4)nn3)cc2)[C@H](N)[C@@H](O)[C@@H]1O				24 µg/mL (≈ 20.5 µM)			1.5 µg/mL (≈ 1.28 µM)		12 µg/mL (≈ 10.2 µM)		12 µg/mL (≈ 10.2 µM)	24 µg/mL (≈ 20.5 µM)		12 µg/mL (≈ 10.2 µM)			
NC[C@@H]1O[C@H](O[C@H]2[C@@H](O)[C@H](O[C@@H]3[C@@H](O)[C@H](N)C[C@H](N)[C@H]3O[C@H]3O[C@H](CN)[C@@H](O)[C@H](O)[C@H]3N)O[C@@H]2C(=O)Nc2ccc(-c3cn(Cc4cccc(CN5CCN(c6cc7c(cc6F)c(=O)c(C(=O)O)cn7C6CC6)CC5)c4)nn3)cc2)[C@H](N)[C@@H](O)[C@@H]1O				6 µg/mL (≈ 4.98 µM)			1.5 µg/mL (≈ 1.25 µM)		12 µg/mL (≈ 9.96 µM)		12 µg/mL (≈ 9.96 µM)	12 µg/mL (≈ 9.96 µM)		6 µg/mL (≈ 4.98 µM)			
NC[C@@H]1O[C@H](O[C@H]2[C@@H](O)[C@H](O[C@@H]3[C@@H](O)[C@H](N)C[C@H](N)[C@H]3O[C@H]3O[C@H](CN)[C@@H](O)[C@H](O)[C@H]3N)O[C@@H]2C(=O)Nc2ccc(-c3cn(CCCCCN4CCN(c5cc6c(cc5F)c(=O)c(C(=O)O)cn6C5CC5)CC4)nn3)cc2)[C@H](N)[C@@H](O)[C@@H]1O				12 µg/mL (≈ 10.3 µM)			1.5 µg/mL (≈ 1.28 µM)		6 µg/mL (≈ 5.13 µM)		24 µg/mL (≈ 20.5 µM)	48 µg/mL (≈ 41 µM)		12 µg/mL (≈ 10.3 µM)			
NC[C@@H]1O[C@H](O[C@H]2[C@@H](O)[C@H](O[C@@H]3[C@@H](O)[C@H](N)C[C@H](N)[C@H]3O[C@H]3O[C@H](CN)[C@@H](O)[C@H](O)[C@H]3N)O[C@@H]2C(=O)Nc2ccc(-c3cn(CC(O)CN4CCN(c5cc6c(cc5F)c(=O)c(C(=O)O)cn6C5CC5)CC4)nn3)cc2)[C@H](N)[C@@H](O)[C@@H]1O (stereo partly drawn)				6 µg/mL (≈ 5.18 µM)			0.75 µg/mL (≈ 0.648 µM)		3 µg/mL (≈ 2.59 µM)		6 µg/mL (≈ 5.18 µM)	24 µg/mL (≈ 20.7 µM)		6 µg/mL (≈ 5.18 µM)	580 nM	73 nM	2200 nM
NC[C@@H]1O[C@H](O[C@H]2[C@@H](O)[C@H](O[C@@H]3[C@@H](O)[C@H](N)C[C@H](N)[C@H]3O[C@H]3O[C@H](CN)[C@@H](O)[C@H](O)[C@H]3N)O[C@@H]2C(=O)Nc2ccc(-c3cn(CCCCN4CCN(c5cc6c(cc5F)c(=O)c(C(=O)O)cn6C5CC5)CC4)nn3)cc2)[C@H](N)[C@@H](O)[C@@H]1O				12 µg/mL (≈ 10.4 µM)			1.5 µg/mL (≈ 1.3 µM)		6 µg/mL (≈ 5.19 µM)		24 µg/mL (≈ 20.8 µM)	24 µg/mL (≈ 20.8 µM)		6 µg/mL (≈ 5.19 µM)			
NC[C@@H]1O[C@H](O[C@H]2[C@@H](O)[C@H](O[C@@H]3[C@@H](O)[C@H](N)C[C@H](N)[C@H]3O[C@H]3O[C@H](CN)[C@@H](O)[C@H](O)[C@H]3N)O[C@@H]2C(=O)NCc2cn(CCCN3CCN(c4cc5c(cc4F)c(=O)c(C(=O)O)cn5C4CC4)CC3)nn2)[C@H](N)[C@@H](O)[C@@H]1O				12 µg/mL (≈ 11.1 µM)			1.5 µg/mL (≈ 1.39 µM)		6 µg/mL (≈ 5.55 µM)		12 µg/mL (≈ 11.1 µM)	48 µg/mL (≈ 44.4 µM)		6 µg/mL (≈ 5.55 µM)			

Source: ChEMBL document CHEMBL1153403, “Design, synthesis, and evaluation of novel fluoroquinolone-aminoglycoside hybrid antibiotics” (J Med Chem, 2009)
